The list is not random: actives were taken first. Their share in the collection is about 2.5%.
TRPC6 inhibitor = inhibitors of mouse TRPC6 channel. AID 2553. B-score at 10 µM. Q61143. HEK293-TRPC6, membrane potential dye, ACh-evoked depolarization; stronger effect = lower value. 310,000 tested, 1.1% active;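 active = B-score under library mean minus 3 SD, initial fluorescence not abnormally high, positive integrated signal ratio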;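 note: B-score derived from integrated fluorescence ratio over the kinetic read; more negative B-score means stronger inhibition of depolarization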
TRPC4 PAM = TRPC4 (mouse) allosteric potentiation. HEK293 TRPC4beta/mu-opioid, DAMGO EC20, Fluo-4 Ca2+ flux; stronger effect = higher value. Q9QUQ5. AID 2227. 310,000 tested, 0.42% active. B-score at 10 µM;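 active = B-score of calcium response area above 5 SD of library B-scores, with initial fluorescence ratio within 5 SD of library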
Target sequence (Q9QUQ5 whole entry, looked up): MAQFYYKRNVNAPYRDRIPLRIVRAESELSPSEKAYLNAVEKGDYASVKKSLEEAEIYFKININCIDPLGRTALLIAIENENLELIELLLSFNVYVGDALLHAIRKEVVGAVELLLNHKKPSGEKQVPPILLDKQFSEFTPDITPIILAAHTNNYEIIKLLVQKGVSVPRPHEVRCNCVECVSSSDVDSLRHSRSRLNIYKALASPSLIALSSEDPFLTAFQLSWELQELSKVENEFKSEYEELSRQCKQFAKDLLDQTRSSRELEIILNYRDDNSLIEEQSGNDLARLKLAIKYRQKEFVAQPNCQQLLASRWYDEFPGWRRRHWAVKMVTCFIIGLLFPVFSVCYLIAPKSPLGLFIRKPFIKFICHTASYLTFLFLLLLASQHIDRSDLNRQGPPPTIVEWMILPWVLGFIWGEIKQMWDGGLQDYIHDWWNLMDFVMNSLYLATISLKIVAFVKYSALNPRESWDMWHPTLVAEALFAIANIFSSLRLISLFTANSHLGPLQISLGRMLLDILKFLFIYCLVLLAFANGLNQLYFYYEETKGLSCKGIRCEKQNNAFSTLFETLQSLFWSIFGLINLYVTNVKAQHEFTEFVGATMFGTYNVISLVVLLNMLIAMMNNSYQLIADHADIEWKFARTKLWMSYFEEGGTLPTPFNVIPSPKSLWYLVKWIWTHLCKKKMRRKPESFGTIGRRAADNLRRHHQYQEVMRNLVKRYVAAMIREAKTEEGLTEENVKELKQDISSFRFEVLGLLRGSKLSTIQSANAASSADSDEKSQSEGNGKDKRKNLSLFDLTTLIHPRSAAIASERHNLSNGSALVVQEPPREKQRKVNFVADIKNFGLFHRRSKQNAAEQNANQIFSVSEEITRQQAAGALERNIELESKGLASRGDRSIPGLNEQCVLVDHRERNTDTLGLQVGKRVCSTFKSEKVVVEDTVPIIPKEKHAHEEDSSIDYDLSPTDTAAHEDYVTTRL
TRPC6 act = activates the mouse TRPC6 cation channel; Q61143; HEK293-TRPC6 membrane potential dye fluorescence; stronger effect = higher value; B-score at 10 µM; 310,000 tested, 0.13% active;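 active = B-score of the integrated fluorescence ratio above library mean plus 3 SD, and starting fluorescence ratio within library mean plus 5 SD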;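 note: higher score means more depolarization so channel activation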
TRPC4 block = blocks the mouse TRPC4 cation channel; HEK293 TRPC4beta/mu-opioid, DAMGO-evoked Fluo4 calcium flux; stronger effect = lower value; B-score at 10 µM; AID 2247; Q9QUQ5; 300,000 tested, 0.39% active;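 active = B-score over 3 SD under the library average, no early fluorescence shift, positive overall ratio signal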
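Assay system: Stable TRPC4beta/mu-opioid receptor HEK293 cells | Reagent: DAMGO in two steps, submaximal then maximal | Compound dosing: Single concentration per test compound | Signal: Fluo4 Ca2+ flux fluorescence | Evaluation: Per-well B score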
Platelet DG rel = modulates dense granule release in human platelets; human platelet-rich plasma, SFLLRN dense granule ATP release, luminescence; inhibition, %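 (compounds screened at 7.5 µM in platelet-rich plasma)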; 300,000 tested, 0.22% active;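 active = mean replicate score, as percent of positive control, at or above 50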
TRPC4 agonist = activators of mouse TRPC4 channel. AID 2237. Q9QUQ5. HEK293 TRPC4beta/mu-opioid, Fluo4 calcium fluorescence; stronger effect = higher value. 310,000 tested, 0.49% active. B-score at 10 µM;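 active = B-score above 5 SD of library B-scores, and initial fluorescence ratio not above library mean plus 5 SD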;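 note: positive B-score marks a calcium rise read as TRPC4 activation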
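Assay system – TRPC4beta and mu-opioid receptor HEK293 stable cells · Measured by – Fluo4 fluorescence, kinetic · Schedule – dye loading 45 min room temperature, 110 s kinetic read · Read-out – B-scored integrated calcium fluorescence ratio · Controls – buffer and maximal DAMGO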
TRPC4 spec 2 = mouse TRPC4 off-target activity of TRPC6 inhibitors, second screen; shares compounds with TRPC6 inhibitor; HEK293 TRPC4/MOR, membrane potential dye fluorescence; channel activated by saturating DAMGO dose; inhibition, % at 10 µM; 920 tested, 42% active;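 active = compounds whose fluorescence signal differed from control wells by over 3 SD, either direction, in both duplicate plates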
TRPC4 spec = mouse TRPC4 off-target activity of TRPC6 inhibitors. 920 tested, 61% active. AID 2777. activity change, negative = inhibition, % at 10 µM. shares compounds with TRPC6 inhibitor. HEK293 TRPC4/mu-opioid, membrane potential fluorescence;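 active = rise or fall in signal beyond 3 SD of buffer-only wells in both replicate plates, either sign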;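 note: integrated kinetic ratio of fluorescence range over baseline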
HEK293 MPD ctr 2-1 = second check of TRPC6 inhibitor effects in parental HEK293 cells; signal change vs control, % at 10 µM; parental HEK293 membrane potential dye fluorescence; maximal acetylcholine challenge after compound addition; 920 tested, 31% active; shares compounds with TRPC6 inhibitor;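 active = membrane potential signal moving either way by over 3 SD of the maximum-effect control, in both duplicate plates, meaning non-specific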
HEK293 MPD ctr-1 = counter-screen for TRPC6 inhibitors: effect in parental HEK293 cells; shares compounds with TRPC6 inhibitor; parental HEK293 membrane potential dye fluorescence; membrane potential signal change, % at 10 µM; 920 tested, 60% active; AID 2780;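 active = membrane potential signal shifting up or down by more than 3 SD of buffer-only wells, on both duplicate plates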
HEK293 MPD ctr-2 = checks TRPC6 modulator effects in parental HEK293 cells; shares compounds with TRPC6 inhibitor; membrane potential dye fluorescence; membrane potential signal change, % at 10 µM; 2,400 tested, 51% active; AID 488924;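 active = membrane potential signal moves up or down beyond 5 SD from buffer-only wells, on both duplicate plates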
HEK293 MPD ctr 2-2 = parental HEK293 nonspecific activity of TRPC6 modulators, second screen | 2,400 tested, 14% active | membrane potential dye fluorescence; after compound, maximal acetylcholine stimulation | AID 488926 | shares compounds with TRPC6 inhibitor | inhibition, % at 10 µM;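 active = membrane potential signal drops by more than 5 SD from the mean control signal, in both duplicate plates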
TRPC4 ctr mod = selectivity of TRPC6 modulators against mouse TRPC4. shares compounds with TRPC6 inhibitor. HEK293 TRPC4/mu-opioid, membrane potential fluorescence. percent change from control (negative = decrease, positive = increase), % at 10 µM. 2,400 tested, 69% active;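 active = membrane potential signal moved up or down beyond 5 SD of buffer control wells, in both duplicate plates, actives on both sides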
TRPC4 ctr inh 2 = second check of whether TRPC6 modulators also affect mouse TRPC4. shares compounds with TRPC6 inhibitor. HEK293 TRPC4/mu-opioid, membrane potential dye fluorescence; stimulated with maximal-effect DAMGO. inhibition, % at 10 µM. 2,400 tested, 55% active. AID 488928;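 active = drop in membrane potential signal beyond 5 SD of the control wells in both duplicate plates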;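 note: TRPC4 counter screen for TRPC6 hits run under conditions tuned for TRPC6 not TRPC4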
TRPC6 block conf = confirmation of mouse TRPC6 inhibitors; shares compounds with TRPC6 inhibitor; HEK293-TRPC6, membrane potential dye, ACh-evoked depolarization; inhibition, % at 10 µM; 3,300 tested, 43% active;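 active = fluorescence ratio falls more than 5 SD below the full-stimulation control mean, in both duplicate runs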;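 note: integrated fluorescence ratio of peak minus minimum over baseline after agonist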
TRPC6 act confirm = confirmation of mouse TRPC6 activators; shares compounds with TRPC6 inhibitor; HEK293-TRPC6 membrane potential dye fluorescence, FDSS; activation, % at 10 µM; 2,800 tested, 11% active; AID 488961;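 active = ratio signal rise beyond 5 SD above unstimulated control wells' mean, seen in both duplicate runs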
Each line names hits and unclear results; the compound was inactive in the other large screens (follow-up assays come after a bar, where shown).

COc1ccccc1N1CCN(Cc2ccc(O)c3ncccc23)CC1	TRPC6 inhibitor -7.6 | TRPC4 spec 2 inactive | TRPC4 spec inactive | HEK293 MPD ctr 2-1 inactive | HEK293 MPD ctr-1 inactive | TRPC6 block conf inactive | TRPC6 act confirm inactive
OC(CCN1CCCCC1)(c1ccccc1)c1ccccc1	TRPC6 inhibitor -7.1 | TRPC4 spec 2 inactive | TRPC4 spec 17% | HEK293 MPD ctr 2-1 -7.0% | HEK293 MPD ctr-1 12% | TRPC6 block conf 74%
c1ccc(-n2ncc3c(N4CCC5(CC4)OCCO5)ncnc32)cc1	TRPC6 inhibitor -7.7 | TRPC4 spec 2 inactive | TRPC4 spec inactive | HEK293 MPD ctr 2-1 220% | HEK293 MPD ctr-1 inactive | TRPC6 block conf inactive | TRPC6 act confirm inactive
Cc1ccc(Nc2cc(C)c3c(O)cccc3n2)cc1C	none
O=C1C=C(N2CCOCC2)c2ccccc2C1=O	none
CN1CCN(c2ncccc2S(=O)(=O)N2CCCCC2)CC1	TRPC6 inhibitor -7 | TRPC4 spec 2 inactive | TRPC4 spec -0.1% | HEK293 MPD ctr 2-1 -41% | HEK293 MPD ctr-1 0.9% | TRPC6 block conf 78% | TRPC6 act confirm inactive
CCCCCCn1c2c(c(=N)c3c1CCC3)CCC2	TRPC6 inhibitor -8.5 | TRPC4 spec 2 69% | TRPC4 spec -25% | HEK293 MPD ctr 2-1 -12% | HEK293 MPD ctr-1 -452% | TRPC6 block conf 78% | TRPC6 act confirm inactive
O=[N+]([O-])c1cccc2c(N3CCCC3)ccnc12	TRPC6 inhibitor -8.9 | HEK293 MPD ctr-2 -360% | HEK293 MPD ctr 2-2 95% | TRPC4 ctr mod -44% | TRPC4 ctr inh 2 56% | TRPC6 block conf 70% | TRPC6 act confirm inactive
Cc1[nH]n(-c2ccccc2)c(=O)c1N=Nc1ccc2c(c1)OCCO2	none
Cc1cccc(NC(=O)c2cc3c(=O)n4ccccc4nc3s2)c1	none
CCN(CC)CCNCc1cc(Br)ccc1OCC(=O)NCc1ccccc1	none
CCOC(=O)c1c(NC(=O)COC(=O)CCOc2ccc(OCC)cc2)sc(C(=O)N(C)C)c1C	TRPC4 PAM 61, TRPC6 act 13 | HEK293 MPD ctr-2 279% | HEK293 MPD ctr 2-2 inactive | TRPC4 ctr mod 165% | TRPC4 ctr inh 2 72% | TRPC6 block conf inactive | TRPC6 act confirm 124%
CCOC(=O)N1CCC(n2c(SCC(=O)OCc3ccccc3)nc3ccsc3c2=O)CC1	none
COc1cc(NC(=O)c2cc([N+](=O)[O-])ccc2NC(=O)CN2CCN(c3ccccn3)CC2)cc(OC)c1	TRPC6 inhibitor -5.9, TRPC4 PAM 10 | HEK293 MPD ctr-2 inactive | HEK293 MPD ctr 2-2 inactive | TRPC4 ctr mod inactive | TRPC4 ctr inh 2 40% | TRPC6 block conf inactive | TRPC6 act confirm inactive
COc1ccc(/C=N/Nc2nc(N3CCCC3)nc(N3CCCC3)n2)cc1	none
O=C(Nc1cccc(CNCCc2c[nH]c3ccccc23)c1)c1ccccc1Cl	TRPC6 inhibitor -6.54 | HEK293 MPD ctr-2 inactive | HEK293 MPD ctr 2-2 inactive | TRPC4 ctr mod -15.0% | TRPC4 ctr inh 2 80.0% | TRPC6 block conf 55.0% | TRPC6 act confirm inactive
CCC(C)(C)n1nnnc1C(c1ccc(F)cc1)N1CCN(C(=O)c2ccco2)CC1 (stereo unspecified)	TRPC6 inhibitor -5.47 | HEK293 MPD ctr-2 123.5% | HEK293 MPD ctr 2-2 inactive | TRPC4 ctr mod 28.0% | TRPC4 ctr inh 2 34.5% | TRPC6 block conf inactive
COc1ccccc1NC(=O)c1c(Nc2ccccc2F)sc(C(=O)Nc2cccc(Cl)c2)c1N	none
CCCN1CCN(CC(=O)Nc2nnc(CC)s2)CC1	none
O=Cc1cc(Cl)ccc1OCCN1CCC(Cc2ccccc2)CC1	none
Cc1ccccc1C(OCCN(C)C)c1ccccc1 (stereo unspecified)	TRPC6 inhibitor -5 | HEK293 MPD ctr-2 193% | HEK293 MPD ctr 2-2 inactive | TRPC4 ctr mod 32% | TRPC4 ctr inh 2 inactive | TRPC6 block conf 58%
COC1=C(Nc2ccccc2OC)C(=O)c2ccccc2C1=O	TRPC6 inhibitor -5.8 | HEK293 MPD ctr-2 -91% | HEK293 MPD ctr 2-2 inactive | TRPC4 ctr mod -24% | TRPC4 ctr inh 2 38% | TRPC6 block conf inactive | TRPC6 act confirm inactive
CCN(CC)CCCn1c2c(c(SCC(=O)Nc3cccc4ccccc34)nc1=O)CCC2	none
COc1ccc(CNCCC(c2ccc(OC(C)C)cc2)c2ccccc2OC)cc1 (stereo unspecified)	none
O=C(Nc1cccnc1)c1cnn2cccnc12	TRPC6 inhibitor -5.2 | HEK293 MPD ctr-2 -96% | HEK293 MPD ctr 2-2 inactive | TRPC4 ctr mod -10% | TRPC4 ctr inh 2 inactive | TRPC6 block conf inactive | TRPC6 act confirm inactive
CC1=C(C(=O)OC(C)C)C(c2cccc(F)c2)N2C(=O)C(C)SC2=N1 (stereo unspecified)	TRPC6 inhibitor -6 | HEK293 MPD ctr-2 inactive | HEK293 MPD ctr 2-2 inactive | TRPC4 ctr mod 13.0% | TRPC4 ctr inh 2 inactive | TRPC6 block conf inactive | TRPC6 act confirm inactive
COc1cc(NC(=O)c2ccc(Cl)cc2)c(Cl)cc1NC(=O)c1cccnc1	none
CN(C)CCCN(C(=O)c1nc2ccccc2s1)c1nc2ccc(F)cc2s1	none
CCc1ccc(NC(=O)CCn2nc(C)c(S(=O)(=O)N3CCCCC3)c2C)cc1	none

Screening data from PubChem BioAssay.
